Measured values taken from ChEMBL document CHEMBL2086252, “Syntheses and evaluation of anticonvulsant activity of novel branched alkyl carbamates” (J Med Chem, 2012).
Active and inactive are the calls of the source. The calls are words filed in the database; no cut-off is given here.

How the values were obtained:
[1] = Neurotoxicity in po dosed Sprague-Dawley albino rat assessed as minimal motor impairment by rotarod test; format: toxicity, organism-based; settings: in vivo
How it was run: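 Rats dosed orally; 4 rats per time point after dosing. Neurotoxicity was scored as motor impairment or sedation and reported as number of animals affected over number tested.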

Mus musculus [2] = assay: Anticonvulsant activity in albino CF1 mouse assessed as protection against subcutaneous metrazol-induced seizures at 30 mg/kg, ip after 0.5 hrs; format: functional, organism-based; parameters: dose 30 mg/kg
How it was run: (§1)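 Mice dosed ip at 30, 100 or 300 mg/kg, then tested 0.5 h and 4 h after administration in the MES or scMet test. Protection was recorded as animals protected over animals tested. Neurotoxicity was recorded as motor impairment or sedation, as animals affected over animals tested.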

Mus musculus [3] = assay: Anticonvulsant activity in albino CF1 mouse assessed as protection against subcutaneous metrazol-induced seizures at 300 mg/kg, ip after 0.5 hrs; format: functional, organism-based; parameters: dose 300 mg/kg; how it was run: as §1
Mus musculus [4] = assay: Anticonvulsant activity in albino CF1 mouse assessed as protection against subcutaneous metrazol-induced seizures at 30 mg/kg, ip after 4 hrs; format: functional, organism-based; parameters: dose 30 mg/kg; how it was run: as §1
Mus musculus [5] = assay: Anticonvulsant activity in albino CF1 mouse assessed as protection against subcutaneous metrazol-induced seizures at 100 mg/kg, ip after 4 hrs; format: functional, organism-based; parameters: dose 100 mg/kg; how it was run: as §1
Mus musculus [6] = assay: Anticonvulsant activity in albino CF1 mouse assessed as protection against subcutaneous metrazol-induced seizures at 300 mg/kg, ip after 4 hrs; format: functional, organism-based; parameters: dose 300 mg/kg; how it was run: as §1
Mus musculus [7] = assay: Anticonvulsant activity in albino CF1 mouse assessed as protection against maximal electroshock-induced seizures at 30 mg/kg, ip after 0.5 hrs; format: functional, organism-based; parameters: dose 30 mg/kg; how it was run: as §1
Mus musculus [8] = assay: Anticonvulsant activity in albino CF1 mouse assessed as protection against maximal electroshock-induced seizures at 100 mg/kg, ip after 0.5 hrs; format: functional, organism-based; parameters: dose 100 mg/kg; how it was run: as §1
Mus musculus [9] = assay: Anticonvulsant activity in albino CF1 mouse assessed as protection against maximal electroshock-induced seizures at 300 mg/kg, ip after 0.5 hrs; format: functional, organism-based; parameters: dose 300 mg/kg; how it was run: as §1
Mus musculus [10] = assay: Anticonvulsant activity in albino CF1 mouse assessed as protection against maximal electroshock-induced seizures at 30 mg/kg, ip after 4 hrs; format: functional, organism-based; parameters: dose 30 mg/kg; how it was run: as §1
Mus musculus [11] = assay: Anticonvulsant activity in albino CF1 mouse assessed as protection against maximal electroshock-induced seizures at 100 mg/kg, ip after 4 hrs; format: functional, organism-based; parameters: dose 100 mg/kg; how it was run: as §1
Mus musculus [12] = assay: Anticonvulsant activity in albino CF1 mouse assessed as protection against maximal electroshock-induced seizures at 300 mg/kg, ip after 4 hrs; format: functional, organism-based; parameters: dose 300 mg/kg; how it was run: as §1
Mus musculus [13] = assay: Neurotoxicity in albino CF1 mouse assessed as minimal motor impairment at 30 mg/kg, ip after 0.5 hrs by rotarod test; format: toxicity, organism-based; parameters: dose 30 mg/kg, route intraperitoneal; settings: in vivo; how it was run: as §1
Mus musculus [14] = assay: Neurotoxicity in albino CF1 mouse assessed as minimal motor impairment at 300 mg/kg, ip after 0.5 hrs by rotarod test; format: toxicity, organism-based; parameters: dose 300 mg/kg, route intraperitoneal; settings: in vivo; how it was run: as §1
Mus musculus [15] = assay: Neurotoxicity in albino CF1 mouse assessed as minimal motor impairment at 30 mg/kg, ip after 4 hrs by rotarod test; format: toxicity, organism-based; parameters: dose 30 mg/kg, route intraperitoneal; settings: in vivo; how it was run: as §1
Mus musculus [16] = assay: Neurotoxicity in albino CF1 mouse assessed as minimal motor impairment at 100 mg/kg, ip after 4 hrs by rotarod test; format: toxicity, organism-based; parameters: dose 100 mg/kg, route intraperitoneal; settings: in vivo; how it was run: as §1
Mus musculus [17] = assay: Neurotoxicity in albino CF1 mouse assessed as minimal motor impairment at 300 mg/kg, ip after 4 hrs by rotarod test; format: toxicity, organism-based; parameters: dose 300 mg/kg, route intraperitoneal; settings: in vivo; how it was run: as §1
Rattus norvegicus [18] = assay: Anticonvulsant activity in Sprague-Dawley albino rat assessed as protection against maximal electroshock-induced seizures at 30 mg/kg, po after 15 mins; format: functional, organism-based; parameters: dose 30 mg/kg
How it was run: (§2)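 Rats dosed orally. Anti-MES protection was scored as animals protected over animals tested at each time after dosing. Neurotoxicity was scored as motor impairment or sedation, as animals affected over animals tested.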

Rattus norvegicus [19] = assay: Anticonvulsant activity in Sprague-Dawley albino rat assessed as protection against maximal electroshock-induced seizures at 30 mg/kg, po after 30 mins; format: functional, organism-based; parameters: dose 30 mg/kg; how it was run: as §2
Rattus norvegicus [20] = assay: Anticonvulsant activity in Sprague-Dawley albino rat assessed as protection against maximal electroshock-induced seizures at 30 mg/kg, po after 1 hr; format: functional, organism-based; parameters: dose 30 mg/kg; how it was run: as §2
Rattus norvegicus [21] = assay: Anticonvulsant activity in Sprague-Dawley albino rat assessed as protection against maximal electroshock-induced seizures at 30 mg/kg, po after 4 hrs; format: functional, organism-based; parameters: dose 30 mg/kg; how it was run: as §2
Rattus norvegicus [22] = assay: Neurotoxicity in Sprague-Dawley albino rat assessed as minimal motor impairment at 30 mg/kg, po by rotarod test; format: toxicity, organism-based; parameters: dose 30 mg/kg, route oral; settings: in vivo; how it was run: as §2
Rattus norvegicus [23] = assay: Anticonvulsant activity in po dosed Sprague-Dawley albino rat assessed as protection against maximal electroshock-induced seizures; format: functional
How it was run: (§3)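 Quantitative testing: rats dosed orally or ip in MES and scMet tests, and mice dosed ip, including the 6 Hz (32 mA) psychomotor seizure test. ED50 and TD50 were reported in mg/kg with ranges in parentheses. Protective index was calculated as TD50/ED50.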

Mus musculus [24] = assay: Anticonvulsant activity in ip dosed albino CF1 mouse assessed as protection against maximal electroshock-induced seizures; format: functional; how it was run: as §3
Rattus norvegicus [25] = assay: Protective index, ratio of TD50 for po dosed Sprague-Dawley albino rat by rotarod test to ED50 for po dosed Sprague-Dawley albino rat by maximal electroshock seizures test; format: functional
How it was run: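 Protective index calculated as TD50/ED50, with TD50 and ED50 taken from the same species and dosing route.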

[26] = Neurotoxicity in ip dosed albino CF1 mouse assessed as minimal motor impairment by rotarod test; format: toxicity, organism-based; settings: in vivo; how it was run: as §3
Rattus norvegicus [27] = assay: Anticonvulsant activity in ip dosed Sprague-Dawley albino rat assessed as protection against pilocarpine-induced status epilepticus after 0.5 hrs; format: functional
How it was run: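 Pilocarpine status epilepticus model in rats. Number and severity of convulsive seizures were observed behaviourally.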

Rattus norvegicus [28] = assay: Neurotoxicity in pilocarpine-induced status epilepticus Sprague-Dawley albino rat model assessed as minimal motor impairment at 200 mg/kg, ip after 0.5 hrs by rotarod test; format: toxicity, organism-based; parameters: dose 200 mg/kg, route intraperitoneal; settings: in vivo
How it was run: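 Rat pilocarpine status epilepticus model: test carbamate given at 0 or 30 min after the first observed Racine stage 3 motor seizure, which marks SE onset. Neurotoxicity was scored within the same model.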

Mus musculus [29] = assay: Anticonvulsant activity in albino CF1 mouse assessed as protection against maximal electroshock-induced seizures at 3 mg/kg, ip after 0.5 hrs; format: functional, organism-based; parameters: dose 3 mg/kg
Mus musculus [30] = assay: Anticonvulsant activity in albino CF1 mouse assessed as protection against maximal electroshock-induced seizures at 10 mg/kg, ip after 0.5 hrs; format: functional, organism-based; parameters: dose 10 mg/kg
Mus musculus [31] = assay: Neurotoxicity in albino CF1 mouse assessed as minimal motor impairment at 3 mg/kg, ip after 0.5 hrs by rotarod test; format: toxicity, organism-based; parameters: dose 3 mg/kg, route intraperitoneal; settings: in vivo
Mus musculus [32] = assay: Neurotoxicity in albino CF1 mouse assessed as minimal motor impairment at 10 mg/kg, ip after 0.5 hrs by rotarod test; format: toxicity, organism-based; parameters: dose 10 mg/kg, route intraperitoneal; settings: in vivo

## NC(=O)OCCc1ccccc1 [PHENYLETHYL CARBAMATE]
[1]
  TD50: < 400 mg/kg
Mus musculus [2]
  Activity: inactive
Mus musculus [3]
  Activity: Active
Mus musculus [4]
  Activity: inactive
Mus musculus [5]
  Activity: inactive
Mus musculus [6]
  Activity: inactive
Mus musculus [7]
  Activity: Active
Mus musculus [8]
  Activity: Active
Mus musculus [9]
  Activity: Active
Mus musculus [10]
  Activity: inactive
Mus musculus [11]
  Activity: inactive
Mus musculus [12]
  Activity: Active
Mus musculus [13]
  Activity: Non-toxic
Mus musculus [14]
  Activity: Toxic
Mus musculus [15]
  Activity: Non-toxic
Mus musculus [16]
  Activity: Non-toxic
Mus musculus [17]
  Activity: Non-toxic
Rattus norvegicus [18]
  Activity: Active
Rattus norvegicus [19]
  Activity: Active
Rattus norvegicus [20]
  Activity: Active
Rattus norvegicus [21]
  Activity: inactive
Rattus norvegicus [22]
  Activity: Non-toxic
Rattus norvegicus [23]
  ED50: 16 mg/kg
Mus musculus [24]
  ED50: 18 mg/kg
Rattus norvegicus [25]
  Ratio TD50/ED50: <25
[26]
  TD50: 114 mg/kg
Rattus norvegicus [27]
  ED50: 105 mg/kg
  ED97: 221 mg/kg
Rattus norvegicus [28]
  Activity: Toxic
Mus musculus [29]
  Activity: inactive
Mus musculus [30]
  Activity: inactive
Mus musculus [31]
  Activity: Non-toxic
Mus musculus [32]
  Activity: Non-toxic
